IDE cell activ: human IDE activators in live cells, primary screen, fluorescence polarization, HEK cells, FAbeta-B substrate; FAbeta-B cleavage; 0% vehicle, 100% cell-free pure enzyme wells; 340,000 compounds, 0.073% hits; Insulin-degrading enzyme (Homo sapiens), P14735; activation, % at 5.96 µM;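 active means activation above the mean of all tested compounds plus 3 SD, set per screening campaign, cut at about 17% in these data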
Rpn11 inh: Rpn11 (PSMD14) deubiquitinase inhibitors, primary screen, biochemical, fluorescence polarization, uHTS | inhibition, % at 20 µM | 360,000 compounds, 0.59% hits | 26S proteasome non-ATPase regulatory subunit 14 (Homo sapiens), O00487 | human 26S proteasome, Ub4-pepOG fluorescence polarization; 20S core pre-blocked with epoxomicin;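 active means inhibition at 20 µM, scaled to each plate's controls, above about 33%, limit read from the data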
IDE inh: human IDE inhibitors in live cells, primary screen, fluorescence polarization, HEK cells, FAbetaB substrate. inhibition, % at 5.59 µM. FAbetaB cleavage. 320,000 compounds, 0.41% hits;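 active means percent inhibition above the average of all tested compounds plus 3 SD, set per screening campaign, cut at about 16% in these data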;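 further: IDE supplied by intact live HEK cells; FP after avidin binding of uncleaved biotin substrate so inhibition keeps polarization high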
TPT1 inh: Candida albicans TPT1 enzyme inhibitors, primary screen, biochemical, fluorescence polarization | tRNA 2'-phosphotransferase TPT1 (Candida albicans SC5314) | inhibition, % at 5 µM | 300,000 compounds, 0.81% hits | recombinant caTPT1, FP RNA substrate dephosphorylation;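 active means inhibition above the mean of all tested compounds plus 3 SD, set per screening campaign, cut at about 24% in these data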
CSN inh: inhibitors of CSN-mediated cullin deneddylation, primary screen, biochemical, fluorescence polarization, uHTS; Purified CSN, SCF-Nedd8-OG deneddylation; 360,000 compounds, 0.38% hits; inhibition, % at 12.5 µM; COP9 signalosome complex subunit 5 (Homo sapiens), Q92905;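 active means pattern-corrected inhibition above about 35%, with an unprinted fluorescence ratio check between 0.5 and 1.5, limit read from the data, passing the limit was not always enough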
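Test system: purified human Csn5 enzyme expressed in HEK293T cells. Amount: 0.24 nM enzyme. Reagent: SCFSkp2-Nedd8OG substrate at 10 nM final. Schedule: 90 min incubation of compound, enzyme and substrate at room temperature. Detection: fluorescence polarization. Read-out: % inhibition of substrate cleavage by Csn5.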
HNF4A DNA FP: change in binding of human HNF4A to DNA, primary screen, biochemical, fluorescence polarization, FITC-DNA; Hepatocyte nuclear factor 4-alpha (Homo sapiens), P41235; 1 h; activity change, % at 10 µM; 360,000 compounds, 0.3% hits; AID 1224865, 2016; in the data active means activity change above about 30%, passing the limit was not always enough
Target sequence (P41235 whole entry, looked up): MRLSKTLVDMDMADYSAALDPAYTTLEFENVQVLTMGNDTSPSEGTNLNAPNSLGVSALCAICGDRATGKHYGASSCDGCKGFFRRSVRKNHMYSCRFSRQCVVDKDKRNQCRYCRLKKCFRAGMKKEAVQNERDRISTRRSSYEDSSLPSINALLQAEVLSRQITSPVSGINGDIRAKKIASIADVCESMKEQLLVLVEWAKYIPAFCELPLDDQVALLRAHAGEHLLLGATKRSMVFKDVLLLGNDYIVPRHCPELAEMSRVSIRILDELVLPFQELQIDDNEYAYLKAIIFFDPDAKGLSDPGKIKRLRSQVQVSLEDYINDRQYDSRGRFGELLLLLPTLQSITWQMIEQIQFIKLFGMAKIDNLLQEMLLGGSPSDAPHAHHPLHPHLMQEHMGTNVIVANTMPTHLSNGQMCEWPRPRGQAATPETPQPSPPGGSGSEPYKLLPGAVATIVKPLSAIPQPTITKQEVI
TPT1 inh confirm: Candida albicans TPT1 inhibitors, confirmation, biochemical, fluorescence polarization, triplicate; shares compounds with TPT1 inh; recombinant caTPT1, RNase T1 coupled; inhibition, % at 5 µM; 2,400 compounds, 74% hits;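 active means inhibition above the primary screen limit, the mean inhibition of all tested compounds plus 3 SD, cut at about 25% in these data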
RNase T1 counter: RNase T1 inhibitors, counter-screen for TPT1 inhibitor project, biochemical, fluorescence polarization | shares compounds with TPT1 inh | RNase T1 cleavage, 1536-well | inhibition, % at 5 µM | 2,400 compounds, 83% hits;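 active means inhibition above the solvent-only control well mean plus 3 SD, limit set per screening run, cut at about 23% in these data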;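 further: inhibitors block cleavage so intact labeled substrate keeps polarization high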
Large screens that a line does not name were inactive (follow-up assays come after a bar, where shown). Rows were chosen to be rich in hits. Some 1.7% of all compounds tested hit in one or more screens of this group.

CCOC(=O)c1c(NC(=S)Nc2ccccc2)sc2c1CCN(CCc1ccccc1)C2	TPT1 inh 120 (no result: IDE cell activ, Rpn11 inh, CSN inh, HNF4A DNA FP) | TPT1 inh confirm 114 | RNase T1 counter 113
Cc1ccc(C2=NOC(=O)/C2=C\c2ccc(C)o2)cc1	TPT1 inh 40 | TPT1 inh confirm inactive | RNase T1 counter inactive
CCOC(=O)c1c(N)sc2c1CCN(CCc1ccccc1)C2	TPT1 inh 28 (not shown: Rpn11 inh) | TPT1 inh confirm inactive | RNase T1 counter 24
CC(C)N1CC(=O)N2CSCC2C1=O (stereo not given)	none (no result: IDE cell activ, Rpn11 inh, IDE inh, TPT1 inh)
Cc1ccc(/C=C2/NC(=O)N(Cc3ccccc3)C2=O)s1	TPT1 inh 88, HNF4A DNA FP 55 (not shown: Rpn11 inh) | TPT1 inh confirm 91 | RNase T1 counter 95
COc1cc(C(O)c2nc(-c3ccc(N(C)C)cc3)cs2)ccc1F (stereo not given)	none (no result: IDE cell activ, IDE inh, TPT1 inh)
Cc1ccccc1CNC(=O)c1ccccc1SCC(=O)NCc1ccco1	none (no result: IDE inh, TPT1 inh)
CCCCNS(=O)(=O)c1cccc(NC(=O)[C@H]2C[C@H](O)[C@@H](CO)O2)c1	none (no result: IDE cell activ, IDE inh, TPT1 inh)
CCOC(=O)c1c(NC(=O)C(C)Sc2cccc[n+]2[O-])sc2c1CCN(Cc1ccccc1)C2 (stereo not given)	TPT1 inh 71 | TPT1 inh confirm 77 | RNase T1 counter 86
CCCOc1ccc(F)cc1-c1cc(C(=O)NCc2cccc(Cl)c2)[nH]n1	none (no result: IDE cell activ, IDE inh, TPT1 inh)
NC(=O)c1cccc(Nc2nc(C(N)COCc3ccccc3)cs2)n1 (stereo not given)	none (no result: IDE cell activ, IDE inh, TPT1 inh)
COc1ccc(/C=C/C(=O)c2ccncc2)c2ccccc12	TPT1 inh 63 | TPT1 inh confirm 73 | RNase T1 counter 81
O=C(O)c1ccccc1NC(=O)C1CCN(S(=O)(=O)c2ccc3c(c2)OCCO3)CC1	none (no result: IDE cell activ, IDE inh, TPT1 inh)
Nc1ncnc2c1ncn2[C@@H]1O[C@H](C(=O)N2CCC[C@@H]2C(=O)OCc2ccccc2)[C@@H](O)[C@H]1O	none (no result: IDE cell activ, IDE inh, TPT1 inh)
CS(=O)(=O)Nc1ccc(-c2ccc(/C=C3\SC(N)=NC3=O)o2)cc1	TPT1 inh 44, HNF4A DNA FP 42 | TPT1 inh confirm 54 | RNase T1 counter 68
CCN(CC)c1ccc(/C=N/N=C(N)N)c(O)c1	IDE cell activ 18, TPT1 inh 49 (not shown: Rpn11 inh) | TPT1 inh confirm 93 | RNase T1 counter 103
N#CC1=CN(Cc2ccccc2)C=C(/C=N/Nc2ccccc2)C1	TPT1 inh 25 | TPT1 inh confirm inactive | RNase T1 counter 25
COc1ccc(C2C(C#N)=C(N)N(c3sc4c(c3C#N)CCCC4)C3=C2C(=O)CC(C)(C)C3)cc1OC (stereo not given)	TPT1 inh 28 | TPT1 inh confirm inactive | RNase T1 counter inactive
COc1ccc(NC(=O)[C@@H]2[C@@H]3C(=O)N(C4CCCCC4)C(=O)[C@@H]3C3c4ccccc4C=CN32)cc1 (stereo not given in full)	TPT1 inh 43 | TPT1 inh confirm 50 | RNase T1 counter 54
Cc1cccc(CN2C(=O)N/C(=C/c3ccc(C)s3)C2=O)c1	TPT1 inh 98, HNF4A DNA FP 35 (not shown: Rpn11 inh) | TPT1 inh confirm 87 | RNase T1 counter 95
